From article PMC3058531 (Biochemistry, 2010)
Entries after “also recorded” stand apart in the source; their conditions may differ. * marks the point of attachment. pNA = O=[N+]([O-])c1ccc(N*)cc1

Key:
[1] = target: T1, Southampton norovirus 3C protease (SV3CP) (Southampton virus, UniProt Q04544); assay: Chromogenic pNA peptide substrate cleavage, initial rates at 405 nm; type: biochemical; conditions: compared with Ac-EFQLQ-pNA or other trial substrates; pH 8.5
Method in brief: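 Recombinant SV3CP expressed in E. coli BL21(DE3) pLysS, self-excised from flanking sequences, purified by two cation-exchange steps. N-acetylated peptide-pNA substrates in DMSO, diluted into 100 mM Tris pH 8.5 with 5 mM β-mercaptoethanol (final substrate 0.1−3.0 mM, enzyme 0.1 mg/mL). A405 of samples read every 1 min for 10 min; initial rates gave KM, kcat and kcat/KM.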

[2] = Solubility of the inhibitor in protein buffer; type: physicochemical; conditions: 10% DMSO had to be included in the buffer
[3] = target: T1, Southampton norovirus 3C protease (SV3CP); type: biochemical; conditions: preincubation with millimolar concentrations of the inhibitor prior to addition of substrate; within the dead time of the experiment
[4] = target: T1, Southampton norovirus 3C protease (SV3CP); assay: Mass spectrometry of the SV3CP-MAPI complex; type: binding; conditions: single major protein peak at 20045 Da
[5] = test system: Southampton norovirus 3C protease (SV3CP), Cys 139; assay: X-ray structure of the SV3CP-MAPI complex; type: binding; conditions: cocrystal at 1.7 Å resolution, PDB 2IPH; crystals at pH 8.5

T1 sequence (Q04544 1100-1280 limits assumed): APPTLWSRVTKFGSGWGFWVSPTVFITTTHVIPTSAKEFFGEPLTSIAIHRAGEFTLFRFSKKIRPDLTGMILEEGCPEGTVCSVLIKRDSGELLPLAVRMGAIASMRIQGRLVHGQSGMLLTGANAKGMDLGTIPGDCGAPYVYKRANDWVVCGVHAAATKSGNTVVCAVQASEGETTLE

Ac-EFQLQ-pNA
kcat/KM, kcat and KM comparison in words [1]: had the highest kcat/KM ratio; also recorded: the best substrate in terms of specificity constant (kcat/KM ratio)

Ac-DEFQLQ-pNA
kcat/KM, kcat and KM comparison in words [1]: had a kcat which was higher than that of Ac-EFQLQ-pNA although its proportionately higher KM meant that it was a slightly inferior substrate in terms of specificity constant

acetyl-Glu-Phe-Gln-Leu-Gln-X [MAPI]
solubility (in words) [2]: essentially insoluble
time to irreversible inactivation of the enzyme [3]: < 30 s
binding stoichiometry [4]: one molecule of SV3CP plus one molecule of the inhibitor
covalent binding mode [5]: the active site thiol of Cys 139 is bound covalently to the C-terminal Michael-acceptor extension of the inhibitor MAPI
